This note sets out measurements from ChEMBL document CHEMBL1121366, “Synthesis and immunological activity of 5,6,6a,8,9,11a-hexahydronaphth[1',2':4,5]imidazo[2,1-b]thiazoles and 5,6,6a,9,10,11a-hexahydroanaphth[2',1':4,5]imidazo[2,1-b]thiazoles” (J Med Chem, 1980).

Data set [1] relates to Mus musculus. The experiment in a line: Acute lethal dose was determined in mice upon subcutaneous administration. It is filed as ADME, organism-based. The conditions noted are these: in vivo, sc. The method, boiled down: (§1)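 Male mice, 8–10 weeks old, CDF1 (Balb/c × DBA/2Cr). Groups of six dosed once, either iv or sc. Three to five dose levels were chosen from 400, 300, 150, 80, 40, 20 and 10 mg/kg. LD50 was calculated by the Litchfield–Wilcoxon method. Vehicle was saline or saline with 1% Me2SO, depending on compound.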

Data set [2] concerns Mus musculus. The data set can be described thus: Tested for increase in foot-pad thickness (mm) by its effect on cellular immune response in mice against sheep red blood cells by the DHR method in experiment 10 at dose 3 mg/kg. The class given is functional. The method, boiled down: (§2)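 Male ICR mice, 8-10 weeks old, groups of four, were sensitized with 1 × 10^8 SRBC in PBS into one hind footpad and dosed sc in the inguinal region, in saline or in saline with 1% Me2SO. Four days later the other footpad was challenged with 1 × 10^8 SRBC. Foot thickness was gauged just before and 24 h after challenge, and the increase was reported as mean of four ± SE.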

Data set [3] relates to Mus musculus. The experiment in a line: Acute lethal dose was determined in mice upon intravenous administration. The following applies: in vivo. It is filed as ADME, organism-based. In a few lines:
as §1

In data set [4] the test system is Mus musculus. The experiment in a line: Effect on humoral immune response in mice against sheep red blood cells by the plaque-forming cell (PFC/10e 6 spleen cells) method in experiment 1 at dose 3 mg/kg. The class given is functional. In a few lines: (§3)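 Male CDF1 (Balb/c × DBA/2Cr) mice, 8-10 weeks old, groups of four, were immunized iv with 1 × 10^8 SRBC in PBS. After 24 h they received a single sc inguinal dose in saline, or as a suspension in saline with 1% Me2SO. Spleens were taken 4 days later and hemolytic plaque-forming cells counted by Cunningham's method. Values are the mean of four mice ± SE, with a paired Student's t test against the control.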

Data set [5] concerns Mus musculus. The experiment in a line: Effect on humoral immune response in mice against sheep red blood cells by the plaque-forming cell (PFC/10e 6 spleen cells) method in experiment 1 at dose 12 mg/kg. It is filed as functional. The method, boiled down: as §3
The test system of data set [6] is Mus musculus. The experiment in a line: Tested for increase in foot-pad thickness (mm) by its effect on cellular immune response in mice against sheep red blood cells by DHR method in experiment 10 at dose 3 mg/kg. It is filed as functional. The method, boiled down: as §2
Data set [7] deals with Mus musculus. The data set can be described thus: Tested for increase in foot-pad thickness (mm) by its effect on cellular immune response in mice against sheep red blood cells by DHR method in experiment 16 at dose 12 mg/kg. It is filed as functional. The method, boiled down:
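Male mice, 8–10 weeks old, ICR strain. Groups of four were sensitized with 1 × 10^8 SRBC in PBS into one hind footpad, with compound given sc in the inguinal region in saline or saline/1% Me2SO. Four days later, 1 × 10^8 SRBC were injected into the other hind footpad. Foot thickness was measured with a dial gauge just before and 24 h after this challenge, and the increase was taken as the difference. Values are the mean of four mice ± SE.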

Data set [8] concerns Mus musculus. The data set can be described thus: Tested increase in foot-pad thickness (mm) by its effect on cellular immune response in mice against sheep red blood cells by the DHR method in experiment 16 at dose 3 mg/kg. It is filed as functional. In a few lines: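 Male ICR mice, 8–10 weeks old, groups of four. Sensitized with SRBC (1 × 10^8) in PBS injected into one hind footpad; compound given sc in the inguinal region in saline or in saline with 1% Me2SO. Four days later the other hind footpad was challenged with SRBC (1 × 10^8). Dial gauge read just before and 24 h after challenge. Value is the mean increase ± SE.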

Data set [9] deals with Mus musculus. The data set can be described thus: Tested for increase in foot-pad thickness (mm) by its effect on cellular immune response in mice against sheep red blood cells by DHR method in experiment 11 at dose 12 mg/kg. It is filed as functional. In a few lines: as §2
Data set [10] concerns Mus musculus. The experiment in a line: Effect on humoral immune response in mice against sheep red blood cells by the plaque-forming cell (PFC/10e 6 spleen cells) method in experiment 2 at dose 12 mg/kg. It is filed as functional. In a few lines: (§4)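 Male ICR mice, 8-10 weeks old, groups of four, were immunized iv with 1 × 10^8 SRBC in PBS. After 24 h they received a single sc inguinal dose in saline, or as a suspension in saline with 1% Me2SO. Splenic hemolytic plaque-forming cells were counted 4 days later by Cunningham's method. Values are the mean of four ± SE, with a paired t test against the control.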

Data set [11] relates to Mus musculus. The experiment in a line: Effect on humoral immune response in mice against sheep red blood cells by the plaque-forming cell (PFC/10e 6 spleen cells) method in experiment 2 at dose 3 mg/kg. The class given is functional. In a few lines: as §4
For data set [12], the system named is Mus musculus. The data set can be described thus: Tested for the immunological activity by its effect on humoral immune response in mice against sheep red blood cells (SRBC) by the plaque-forming cell (PFC/10e 6 spleen cells) method in experiment 7 at dose 12 mg/kg. The class given is functional. The method, boiled down: as §3
The subject of data set [13] is Mus musculus. The data set can be described thus: Tested for the immunological activity by its effect on humoral immune response in mice against sheep red blood cells (SRBC) by the plaque-forming cell (PFC/10e 6 spleen cells) method in experiment 7 at dose 3 mg/kg. It is filed as functional. The method, boiled down:
as §3

Turning to `c1ccc2c(c1)CCC1C2N=C2SCCN21` (stereo in doubt), the LD50 in the data set with Mus musculus [1] is 116 mg/kg; in the data set on Mus musculus [3] it was 27 mg/kg. In addition, the Increase in footpad thickness with Mus musculus [2] was found to be 0.42 mm; in the data set with Mus musculus [6], 0.44 mm. Also, the figures for the PFC in the data set with Mus musculus [4] and with Mus musculus [5] were 1220 and 860, respectively.

Turning to `c1ccc2c(c1)CCC1N=C3SCCN3C21` (trans isomer), the LD50 with Mus musculus [1] came out at 190 mg/kg; with Mus musculus [3], 26 mg/kg. Further, the Increase in footpad thickness in the data set on Mus musculus [7] was found to be 0.43 mm; with Mus musculus [8], 0.27 mm; in the data set on Mus musculus [9], 0.39 mm. For the same compound, the PFC with Mus musculus [10] was 2580; with Mus musculus [11], 2440; in the data set on Mus musculus [12], 960; in the data set on Mus musculus [13] it was 1110.

Usually LD50 stands for the dose at which mortality reaches 50%.
